Measurements from ChEMBL document CHEMBL2401716, “Design and stereoselective synthesis of novel isosteviol-fused pyrazolines and pyrazoles as potential anticancer agents” (Eur J Med Chem, 2013).

Legend:
Assay type in all cases: functional, cell-based
HeLa = test: Antiproliferative activity against human HeLa cells after 48 hrs by MTT assay
How it was run: (§1)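 Cells seeded in 96-well plates and exposed to compounds for 48 h at 37 °C, 5% CO2. MTT (0.5 mg/mL) then added for 4 h. Supernatant removed, formazan dissolved in DMSO, and OD read at 570 nm. Cisplatin served as positive control.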

SGC-7901 = test: Antiproliferative activity against human SGC7901 cells after 48 hrs by MTT assay; details: SGC-7901, 48 h; how it was run: as §1
A549 = test: Antiproliferative activity against human A549 cells after 48 hrs by MTT assay; details: A549, 48 h; how it was run: as §1
Raji = test: Antiproliferative activity against human Raji cells after 48 hrs by MTT assay
How it was run: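 Human B-lymphoma Raji line kept in RPMI-1640 with 10% FBS and 100 U/mL penicillin at 37 °C, 5% CO2, humidified. Cells were plated in 96 wells and treated with compounds for 48 h. MTT (0.5 mg/mL) was added for 4 h, then formazan was taken up in DMSO after supernatant removal and read at 570 nm. Cisplatin served as positive control.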

| SMILES | IC50 (HeLa) | IC50 (SGC-7901) | IC50 (A549) | IC50 (Raji) |
| --- | --- | --- | --- | --- |
| CCOC(=O)[C@]1(C)CCC[C@@]2(C)[C@@H]3CC[C@@]4(C)C[C@]3(CC[C@@H]21)[C@@H]1CN(c2cccc(C(F)(F)F)c2)N=C14 | > 50 µM | > 50 µM | > 50 µM | 7.21 µM |
| CCOC(=O)[C@]1(C)CCC[C@@]2(C)[C@@H]3CC[C@@]4(C)C[C@]3(CC[C@@H]21)[C@@H]1CN(c2cccc(C)c2C)N=C14 | > 50 µM | 31.9 µM | > 50 µM | 8.82 µM |
| CCOC(=O)[C@]1(C)CCC[C@@]2(C)[C@@H]3CC[C@@]4(C)C[C@]3(CC[C@@H]21)[C@@H]1CN(c2ccc(C)cc2C)N=C14 | > 50 µM | 28.5 µM | > 50 µM | 11.2 µM |
| CCOC(=O)[C@]1(C)CCC[C@@]2(C)[C@@H]3CC[C@@]4(C)C[C@]3(CC[C@@H]21)[C@@H]1CN(c2ccc(C)c(C)c2)N=C14 | > 50 µM | 32.5 µM | > 50 µM | 8.36 µM |
| CCOC(=O)[C@]1(C)CCC[C@@]2(C)[C@@H]3CC[C@@]4(C)C[C@]3(CC[C@@H]21)c1cnn(-c2ccccc2F)c14 | > 50 µM | 35.6 µM | 27 µM | 4.15 µM |
| CCOC(=O)[C@]1(C)CCC[C@@]2(C)[C@@H]3CC[C@@]4(C)C[C@]3(CC[C@@H]21)c1cnn(-c2cccc(F)c2)c14 | > 50 µM | 35.8 µM | 19.2 µM | 3.4 µM |
| CCOC(=O)[C@]1(C)CCC[C@@]2(C)[C@@H]3CC[C@@]4(C)C[C@]3(CC[C@@H]21)c1cnn(-c2ccc(F)cc2)c14 | > 50 µM | 25.6 µM | 22.3 µM | 7.01 µM |
| CCOC(=O)[C@]1(C)CCC[C@@]2(C)[C@@H]3CC[C@@]4(C)C[C@]3(CC[C@@H]21)c1cnn(-c2cccc(Cl)c2)c14 | > 50 µM | 26.3 µM | 28.2 µM | 9.54 µM |
| CCOC(=O)[C@]1(C)CCC[C@@]2(C)[C@@H]3CC[C@@]4(C)C[C@]3(CC[C@@H]21)c1cnn(-c2ccccc2Br)c14 | 41.1 µM | 30.3 µM | 17.4 µM | 11.3 µM |
| CCOC(=O)[C@]1(C)CCC[C@@]2(C)[C@@H]3CC[C@@]4(C)C[C@]3(CC[C@@H]21)c1cnn(-c2cccc(Br)c2)c14 | > 50 µM | 34.9 µM | 26.5 µM | 3.27 µM |
| CCOC(=O)[C@]1(C)CCC[C@@]2(C)[C@@H]3CC[C@@]4(C)C[C@]3(CC[C@@H]21)c1cnn(-c2ccc(Br)cc2)c14 | > 50 µM | 29.6 µM | 23.1 µM | 4.78 µM |
| CCOC(=O)[C@]1(C)CCC[C@@]2(C)[C@@H]3CC[C@@]4(C)C[C@]3(CC[C@@H]21)c1cnn(-c2cccc(C)c2)c14 | > 50 µM | 13.6 µM | 12.4 µM | 4.84 µM |
| CCOC(=O)[C@]1(C)CCC[C@@]2(C)[C@@H]3CC[C@@]4(C)C[C@]3(CC[C@@H]21)c1cnn(-c2ccc(C)cc2)c14 | > 50 µM | 34.9 µM | 18.8 µM | 8.61 µM |
| CCOC(=O)[C@]1(C)CCC[C@@]2(C)[C@@H]3CC[C@@]4(C)C[C@]3(CC[C@@H]21)c1cnn(-c2cccc([N+](=O)[O-])c2)c14 | > 50 µM | > 50 µM | > 50 µM | 7.4 µM |
| CCOC(=O)[C@]1(C)CCC[C@@]2(C)[C@@H]3CC[C@@]4(C)C[C@]3(CC[C@@H]21)c1cnn(-c2ccc([N+](=O)[O-])cc2)c14 | > 50 µM | > 50 µM | > 50 µM | 10.2 µM |
| CCOC(=O)[C@]1(C)CCC[C@@]2(C)[C@@H]3CC[C@@]4(C)C[C@]3(CC[C@@H]21)c1cnn(-c2ccc(F)cc2F)c14 | > 50 µM | 28.4 µM | 20.1 µM | 9.96 µM |
| CCOC(=O)[C@]1(C)CCC[C@@]2(C)[C@@H]3CC[C@@]4(C)C[C@]3(CC[C@@H]21)c1cnn(-c2cc(F)ccc2F)c14 | > 50 µM | > 50 µM | > 50 µM | 7.11 µM |
| CCOC(=O)[C@]1(C)CCC[C@@]2(C)[C@@H]3CC[C@@]4(C)C[C@]3(CC[C@@H]21)c1cnn(-c2cccc(Cl)c2Cl)c14 | > 50 µM | > 50 µM | > 50 µM | 5.13 µM |
| CCOC(=O)[C@]1(C)CCC[C@@]2(C)[C@@H]3CC[C@@]4(C)C[C@]3(CC[C@@H]21)c1cnn(-c2ccc(C)cc2C)c14 | 43.3 µM | 18.7 µM | 16.5 µM | 6.55 µM |
| CCOC(=O)[C@]1(C)CCC[C@@]2(C)[C@@H]3CC[C@@]4(C)C[C@]3(CC[C@@H]21)[C@@H]1CN(c2ccc(F)cc2)N=C14 | > 50 µM | > 50 µM | > 50 µM | 4.51 µM |
| CCOC(=O)[C@]1(C)CCC[C@@]2(C)[C@@H]3CC[C@@]4(C)C[C@]3(CC[C@@H]21)[C@@H]1CN(c2cccc(Cl)c2)N=C14 | > 50 µM | > 50 µM | > 50 µM | 4.57 µM |
| C[C@@]12CC[C@@H]3[C@@](CC[C@H]4[C@@]3(C)CCC[C@@]4(C)C(=O)O)(CC1=O)C2 [ISOSTEVIOL] | > 50 µM | > 50 µM | > 50 µM | > 50 µM |

These reach a lower IC50 (HeLa). Values come first.

| IC50 (HeLa) | IC50 (SGC-7901) | IC50 (A549) | IC50 (Raji) | SMILES |
| --- | --- | --- | --- | --- |
| 29.1 µM | 29.4 µM | 13.7 µM | 3.91 µM | CCOC(=O)[C@]1(C)CCC[C@@]2(C)[C@@H]3CC[C@@]4(C)C[C@]3(CC[C@@H]21)[C@@H]1CN(c2ccc(C)cc2)N=C14 |
| 28.8 µM | 16.6 µM | 17.6 µM | 5.63 µM | CCOC(=O)[C@]1(C)CCC[C@@]2(C)[C@@H]3CC[C@@]4(C)C[C@]3(CC[C@@H]21)[C@@H]1CN(c2c(C)cccc2C)N=C14 |
| 34.6 µM | 25.4 µM | 21.5 µM | 10.1 µM | CCOC(=O)[C@]1(C)CCC[C@@]2(C)[C@@H]3CC[C@@]4(C)C[C@]3(CC[C@@H]21)c1cnn(-c2ccccc2Cl)c14 |
| 15.2 µM | 35.3 µM | 19 µM | 7.71 µM | CCOC(=O)[C@]1(C)CCC[C@@]2(C)[C@@H]3CC[C@@]4(C)C[C@]3(CC[C@@H]21)c1cnn(-c2ccccc2C)c14 |
| 13.5 µM | 2.71 µM | 3.18 µM | 1.09 µM | CCOC(=O)[C@]1(C)CCC[C@@]2(C)[C@@H]3CC[C@@]4(C)C[C@]3(CC[C@@H]21)c1cnn(-c2ccc(Cl)cc2Cl)c14 |
| 34.9 µM | 27.1 µM | 33.2 µM | 5.7 µM | CCOC(=O)[C@]1(C)CCC[C@@]2(C)[C@@H]3CC[C@@]4(C)C[C@]3(CC[C@@H]21)c1cnn(-c2c(Cl)cccc2Cl)c14 |
| 37.5 µM | 19.3 µM | 18.2 µM | 3.26 µM | CCOC(=O)[C@]1(C)CCC[C@@]2(C)[C@@H]3CC[C@@]4(C)C[C@]3(CC[C@@H]21)c1cnn(-c2cccc(C)c2C)c14 |
| 34.3 µM | 33 µM | 17.1 µM | 7.94 µM | CCOC(=O)[C@]1(C)CCC[C@@]2(C)[C@@H]3CC[C@@]4(C)C[C@]3(CC[C@@H]21)c1cnn(-c2cc(C)ccc2C)c14 |
| 20.3 µM | 9.17 µM | 11.8 µM | 2.09 µM | CCOC(=O)[C@]1(C)CCC[C@@]2(C)[C@@H]3CC[C@@]4(C)C[C@]3(CC[C@@H]21)c1cnn(-c2c(C)cccc2C)c14 |
| 38.2 µM | 38.1 µM | 15.8 µM | 6.5 µM | CCOC(=O)[C@]1(C)CCC[C@@]2(C)[C@@H]3CC[C@@]4(C)C[C@]3(CC[C@@H]21)c1cnn(-c2ccc(C)c(C)c2)c14 |
